Active and inactive are the calls of the source. No cut-off for these calls is given here.
Assays:
[1] = system: U-87 MG; assay: Cytotoxicity against human U87MG cells assessed as inhibition of cell growth measured after 72 hrs by MTT assay; type: functional, cell-based, U-87MG ATCC; conditions: Homo sapiens, U-87 MG, 72 h; read-out: IC50
In short: (§1)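 A172 and NU04 cells were seeded at 4000 cells/well and U87MG at 5000 cells/well, incubated overnight at 37 °C, 5% CO2, then exposed to compound or vehicle for 72 h. MTT (3 mg/mL) was added for 4 h, formazan was dissolved in DMSO, and absorbance was read at 570 nm. IC50 came from nonlinear regression; mean ± SD of at least three experiments.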

[2] = system: A 172; assay: Cytotoxicity against human A172 cells assessed as inhibition of cell growth measured after 72 hrs by MTT assay; type: functional, cell-based; conditions: Homo sapiens, A 172, 72 h; read-out: IC50; in short: as §1
[3] = Cytotoxicity against human NU04 cells assessed as inhibition of cell growth measured after 72 hrs by MTT assay; type: functional, cell-based; conditions: Homo sapiens, 72 h; read-out: IC50; in short: as §1
[4] = system: U-87 MG; assay: Inhibition of colony formation in human U87MG cells […] by crystal violet staining based assay; type: functional, cell-based; conditions: U-87MG ATCC
In short: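 Clonogenicity: U87MG cells seeded at 200 cells/well, left overnight, treated 24 h, then medium replaced and cells grown ten days. Stained 30 min with crystal violet, washed, imaged; normalized well intensity from three independent experiments.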

[5] = system: HFF-1; assay: Cytotoxicity against HFF1 cells assessed as inhibition of cell growth measured after 72 hrs by MTT assay; type: cell-based; conditions: Homo sapiens, HFF-1, 72 h
In short: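 Cells grown as monolayers at 37 °C, 5% CO2, seeded and left overnight, then exposed to drug or vehicle for 72 h. MTT (20 μL of 3 mg/mL) added for 4 h, supernatant removed, formazan dissolved in DMSO, absorbance read at 570 nm. IC50 from nonlinear regression of log concentration–response curves; at least three independent experiments.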

[6] = biological target: T1, Protein disulfide-isomerase (Homo sapiens, UniProt P07237); assay: Binding affinity to recombinant human N-terminal His-tagged PDI expressed in Escherichia coli BL21 (DE3) pLysS assessed as increase in melting temperature by ROX dye based thermal shift assay
In short: (§2)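 Purified wild-type, C53S/C397S or H256A PDI at 0.5 mg/mL in 50 mM Tris, pH 7.0, with or without 100 μM compound, was mixed with ROX dye in a 20 µL well. DMSO (5% in buffer) was the control. Samples were heated 25–99 °C at 1 °C/min, and the Boltzmann melting temperature shift versus DMSO was reported. Mean ± SD of three experiments.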
Target sequence in this assay (P07237 18-508 limits assumed): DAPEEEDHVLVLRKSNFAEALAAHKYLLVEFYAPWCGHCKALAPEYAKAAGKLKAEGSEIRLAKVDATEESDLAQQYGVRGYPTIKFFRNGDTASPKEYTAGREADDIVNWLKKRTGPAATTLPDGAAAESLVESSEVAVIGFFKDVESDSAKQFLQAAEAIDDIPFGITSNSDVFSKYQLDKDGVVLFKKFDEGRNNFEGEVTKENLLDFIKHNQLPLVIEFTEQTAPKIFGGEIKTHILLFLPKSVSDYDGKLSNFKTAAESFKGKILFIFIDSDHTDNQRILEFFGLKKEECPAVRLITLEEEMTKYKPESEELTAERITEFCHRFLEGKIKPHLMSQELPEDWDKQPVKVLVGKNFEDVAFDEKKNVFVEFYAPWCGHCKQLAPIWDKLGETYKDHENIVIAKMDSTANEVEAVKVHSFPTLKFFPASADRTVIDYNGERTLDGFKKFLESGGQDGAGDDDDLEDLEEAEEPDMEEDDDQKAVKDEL

[7] = system: Protein disulfide-isomerase (Homo sapiens), P07237 [C53S,C397S]; assay: Binding affinity to recombinant human N-terminal His-tagged PDI C53S/C397S double mutant expressed in Escherichia coli BL21 (DE3) pLysS assessed as change in melting temperature at 100 uM by ROX dye based thermal shift assay; in short: as §2
[8] = biological target: Eukaryotic translation initiation factor 2 subunit 1 (Homo sapiens) (UniProt P05198); assay: Induction of EIF2alpha phosphorylation in human U87MG cells at 20 uM measured after 2 hrs by Western blot analysis; type: cell-based
In short: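 eIF2α phosphorylation in U87MG cells after 2 h with 1 µM PACMA31 or 20 µM analogues; tunicamycin 10 µg/mL as comparator. Lysates (Tris/NaCl/Triton/SDS, sonicated) quantified by BCA; 30 µg protein separated on 10% gels, blotted to PVDF, probed for phospho-eIF2α, detected by fluorescence.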

[9] = system: U-87 MG; assay: Induction of endoplasmic reticulum stress in human U87MG cells assessed as increase in GRP78 expression at 20 uM measured after 24 hrs by Western blot analysis; type: functional, cell-based; conditions: U-87MG ATCC
In short: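 ER-stress immunoblot: 0.5 x 10^6 U87MG cells/well treated for 24 h with 20 µM analogues, 1 µM PACMA31 or DMSO; tunicamycin 10 µg/mL for 2 or 24 h as positive control. Lysis in Tris/NaCl/Triton/SDS buffer with sonication; 30 µg protein on 10% gels, transferred to PVDF, GRP78 probed, fluorescence imaging.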

[10] = biological target: Eukaryotic translation initiation factor 2 subunit 1 (Homo sapiens) (UniProt P05198); assay: Induction of EIF2alpha phosphorylation in human A172 cells at 20 uM measured after 2 hrs by Western blot analysis; type: cell-based
[11] = system: A 172; assay: Induction of endoplasmic reticulum stress in human A172 cells assessed as increase in GRP78 expression at 20 uM measured after 24 hrs by Western blot analysis; type: functional, cell-based
[12] = system: U-87 MG; assay: Effect on PDI expression in human U87MG cells at 20 uM measured after 24 hrs by Western blot analysis; type: functional, cell-based; conditions: U-87MG ATCC
[13] = system: A 172; assay: Effect on PDI expression in human A172 cells at 20 uM measured after 24 hrs by Western blot analysis; type: functional, cell-based
[14] = system: U-87 MG; assay: Effect on MMP2 expression in human U87MG cells at 10 uM measured after 24 hrs by Western blot analysis; type: functional, cell-based; conditions: U-87MG ATCC
[15] = system: U-87 MG; assay: Down regulation of MMP9 expression in human U87MG cells at 10 uM measured after 24 hrs by Western blot analysis; type: functional, cell-based; conditions: U-87MG ATCC
[16] = biological target: Focal adhesion kinase 1 (Homo sapiens) (UniProt Q05397); assay: Effect on FAK phosphorylation in human U87MG cells at 10 uM measured after 24 hrs by Western blot analysis; type: cell-based
[17] = system: Protein disulfide-isomerase (Homo sapiens), P07237 [H256A]; assay: Inhibition of recombinant human N-terminal His-tagged PDI H256A mutant expressed in Escherichia coli BL21 (DE3) pLysS at 10 uM assessed as reduction in enzyme-mediated bovine insulin aggregation
In short: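 Insulin reductase assay against H256A PDI: 0.4 μM enzyme preincubated with compounds at 10 μM for 1 h at 37 °C in 100 mM sodium phosphate, 2 mM EDTA, 8 μM DTT, pH 7.0. Then 500 μM DTT and 130 μM bovine insulin added; aggregation read at 620 nm at room temperature. Activity % from OD change at 0 and 80 min, relative to PDI and DTT-only controls; three experiments.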

[18] = biological target: T1, Protein disulfide-isomerase; assay: Inhibition of recombinant human N-terminal His-tagged PDI expressed in Escherichia coli BL21 (DE3) pLysS at 100 uM measured after 1 hr by ANS dye based fluorescence spectra analysis
In short: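 ANS spectral scan: PDI incubated with 100 μM compounds or matching DMSO in TBS for 1 h at 37 °C. ANS then added and incubated 20 min at 25 °C in the dark. Fluorescence spectrum recorded with excitation 370 nm, emission 400–700 nm.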
Target sequence in this assay (P07237 18-508 limits assumed): as above

[19] = biological target: T1, Protein disulfide-isomerase; assay: Inhibition of recombinant human N-terminal His-tagged PDI expressed in Escherichia coli BL21 (DE3) pLysS assessed as reduction in enzyme-mediated bovine insulin aggregation at 40 uM measured after 1 hr in presence of 5 mM NAC
In short: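 Compounds pretreated with NAC for 30 min at 37 °C, then added to the insulin reductase assay at final 40 μM compound with 0, 1, 2 or 5 mM NAC. The assay uses 0.4 μM PDI preincubated 1 h at 37 °C, then DTT and bovine insulin, read at 620 nm, with % activity at 80 min.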
Target sequence in this assay (P07237 18-508 limits assumed): as above

[20] = biological target: T1, Protein disulfide-isomerase; assay: Binding affinity to recombinant human N-terminal His-tagged PDI expressed in Escherichia coli BL21 (DE3) pLysS by isothermal titration calorimetry
Target sequence in this assay (P07237 whole entry): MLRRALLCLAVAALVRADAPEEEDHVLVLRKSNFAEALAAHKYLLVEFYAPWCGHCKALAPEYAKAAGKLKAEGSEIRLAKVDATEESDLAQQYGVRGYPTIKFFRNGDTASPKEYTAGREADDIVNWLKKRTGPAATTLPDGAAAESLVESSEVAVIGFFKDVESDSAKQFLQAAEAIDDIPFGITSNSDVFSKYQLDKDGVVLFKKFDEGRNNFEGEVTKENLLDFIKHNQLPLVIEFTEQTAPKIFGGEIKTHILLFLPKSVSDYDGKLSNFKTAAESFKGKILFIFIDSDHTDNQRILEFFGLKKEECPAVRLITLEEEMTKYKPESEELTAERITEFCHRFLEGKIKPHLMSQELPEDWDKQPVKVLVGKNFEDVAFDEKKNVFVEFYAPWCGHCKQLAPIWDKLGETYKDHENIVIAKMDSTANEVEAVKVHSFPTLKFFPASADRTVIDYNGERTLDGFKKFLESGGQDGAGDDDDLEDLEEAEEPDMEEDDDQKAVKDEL

Chain of Protein disulfide-isomerase (Homo sapiens), P07237 [H256A] (P07237 whole entry H256A): as the sequence (P07237 whole entry) above, with H256A counted along it
Chain of Focal adhesion kinase 1 (Homo sapiens) (Q05397 2-1052 limits assumed): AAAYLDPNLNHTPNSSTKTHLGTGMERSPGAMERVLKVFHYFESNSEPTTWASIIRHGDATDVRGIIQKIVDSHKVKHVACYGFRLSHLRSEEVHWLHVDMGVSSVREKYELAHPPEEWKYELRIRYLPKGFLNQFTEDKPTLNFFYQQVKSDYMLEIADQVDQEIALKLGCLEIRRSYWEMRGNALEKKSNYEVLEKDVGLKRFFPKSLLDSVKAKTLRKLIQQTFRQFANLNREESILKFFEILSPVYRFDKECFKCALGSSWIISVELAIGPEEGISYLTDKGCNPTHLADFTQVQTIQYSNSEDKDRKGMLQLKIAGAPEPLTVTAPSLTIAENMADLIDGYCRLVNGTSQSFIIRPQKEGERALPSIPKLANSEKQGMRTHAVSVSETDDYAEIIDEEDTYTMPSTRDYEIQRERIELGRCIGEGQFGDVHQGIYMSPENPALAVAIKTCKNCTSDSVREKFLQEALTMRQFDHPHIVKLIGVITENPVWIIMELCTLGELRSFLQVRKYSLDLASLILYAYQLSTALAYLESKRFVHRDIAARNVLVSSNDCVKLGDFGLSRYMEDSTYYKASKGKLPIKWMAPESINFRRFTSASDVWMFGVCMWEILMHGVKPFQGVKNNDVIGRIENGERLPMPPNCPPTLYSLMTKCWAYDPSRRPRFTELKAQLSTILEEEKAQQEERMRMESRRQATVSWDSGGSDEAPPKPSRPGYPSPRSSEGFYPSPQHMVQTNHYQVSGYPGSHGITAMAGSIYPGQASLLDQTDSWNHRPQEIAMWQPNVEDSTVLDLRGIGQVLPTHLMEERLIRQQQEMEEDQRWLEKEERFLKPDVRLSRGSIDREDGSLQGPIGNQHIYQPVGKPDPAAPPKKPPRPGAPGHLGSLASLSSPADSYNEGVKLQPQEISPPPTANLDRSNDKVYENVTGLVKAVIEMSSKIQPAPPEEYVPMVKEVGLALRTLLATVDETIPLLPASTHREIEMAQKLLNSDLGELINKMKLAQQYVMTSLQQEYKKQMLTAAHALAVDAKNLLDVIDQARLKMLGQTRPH
Chain of Protein disulfide-isomerase (Homo sapiens), P07237 [C53S,C397S] (P07237 whole entry C53S/C397S): as the sequence (P07237 whole entry) above, with C53S, C397S counted along it
Chain of Eukaryotic translation initiation factor 2 subunit 1 (Homo sapiens) (P05198 whole entry): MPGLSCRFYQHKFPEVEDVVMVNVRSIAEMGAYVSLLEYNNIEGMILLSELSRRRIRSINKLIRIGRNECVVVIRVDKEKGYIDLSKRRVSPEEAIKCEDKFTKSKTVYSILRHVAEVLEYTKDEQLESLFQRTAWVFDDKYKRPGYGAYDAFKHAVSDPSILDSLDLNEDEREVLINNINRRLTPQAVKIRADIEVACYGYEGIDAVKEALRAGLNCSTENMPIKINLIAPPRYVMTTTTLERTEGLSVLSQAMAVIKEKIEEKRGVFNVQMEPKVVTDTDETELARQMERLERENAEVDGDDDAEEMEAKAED

Activity [6]	Activity [7]	Activity [8]	Activity [10]	Activity [16]	inhibition [17]	inhibition [18]	inhibition [19]	Kd [20]	Compound	IC50 [1] [µM]	IC50 [2] [µM]	IC50 [3] [µM]	inhibition [4]	IC50 [5] [µM]	Activity [9]	Activity [11]	Activity [12]	Activity [13]	Activity [14]	Activity [15]	other results
Dose-dependent effect	Active	Active	Active	inactive	inactive	Active	Active		O=C(/C=C/c1ccc(-c2cccnc2)cc1)c1cccc(O)c1	10.7	11	4.9	Dose-dependent effect	22.5	Active	Active	inactive	inactive	inactive	Active	
	Active	Active	Active	inactive	inactive	Active	Active		N#Cc1cccc(/C=C/C(=O)c2ccc(O)cc2)c1	10.3 to 10.7	16.8	15.7	Dose-dependent effect	91.2	Active	Active	inactive	inactive	inactive		Kd ([20]; read-out: Kd): 9.1 µM
Dose-dependent effect	Active	Active	Active	inactive	Active	Active	inactive	Nd(Insoluble)	CCCCCN(CCCCC)S(=O)(=O)c1ccc(C(=O)/C=C/c2cccc(O)c2)cc1	15	11.3	7.6	Dose-dependent effect	29.2	Active	Active	inactive	inactive	inactive	Active	
Dose-dependent effect	Active	Active	Active	inactive	inactive	Active	inactive	Nd(Insoluble)	COC(=O)c1cccc(/C=C/C(=O)c2cccc(O)c2)c1	16.5	19.5	22.7	Dose-dependent effect	17.4	Active	Active	inactive	inactive	inactive		
		Active	Active	inactive	inactive				CCCCCN(CCCCC)S(=O)(=O)c1ccc(C(=O)/C=C/c2cccc(C#N)c2)cc1	5.6	9	5	Dose-dependent effect	3.4	Active	Active	inactive	inactive	inactive	Active	
